{"source": "ChEMBL document CHEMBL1155764", "about": "“Cytotoxicity of Rhamnosylanthraquinones and Rhamnosylanthrones from Rhamnus nepalensis” (J Nat Prod, 2001)"}
{"test_system": "KB", "test": "(§1) Cytotoxicity against human KB cells", "type": "functional, cell-based", "conditions": "Homo sapiens, KB; read-out: IC50; call rule not given here", "units": {"IC50": "nM"}}
{"smiles": "CC(=O)O[C@@H]1[C@@H](O)[C@H](C)O[C@@H](Oc2cc(O)c3c(c2)[C@H]([C@H]2c4cc(C)cc(O)c4C(=O)c4c(O)cc(O)cc42)c2cc(C)cc(O)c2C3=O)[C@@H]1OC(C)=O", "IC50": 1300}
{"smiles": "CC(=O)O[C@@H]1[C@@H](O)[C@H](C)O[C@@H](Oc2cc(O)c3c(c2)[C@H]([C@@H]2c4cc(C)cc(O)c4C(=O)c4c(O)cc(O[C@@H]5O[C@@H](C)[C@H](O)[C@@H](OC(C)=O)[C@H]5OC(C)=O)cc42)c2cc(C)cc(O)c2C3=O)[C@@H]1OC(C)=O", "IC50": 2500}
{"smiles": "CC(=O)O[C@@H]1[C@@H](O)[C@H](C)O[C@@H](Oc2cc(O)c3c(c2)[C@@H]([C@H]2c4cc(C)cc(O)c4C(=O)c4c(O)cc(O)cc42)c2cc(C)cc(O)c2C3=O)[C@@H]1OC(C)=O", "IC50": 800}
{"smiles": "CC(=O)O[C@@H]1[C@@H](O)[C@H](C)O[C@@H](Oc2cc(O)c3c(c2)[C@H]([C@H]2c4cc(C)cc(O)c4C(=O)c4c(O)cc(O[C@@H]5O[C@@H](C)[C@H](O)[C@@H](OC(C)=O)[C@H]5OC(C)=O)cc42)c2cc(C)cc(O)c2C3=O)[C@@H]1OC(C)=O", "IC50": 900}
{"smiles": "Cc1cc(O)c2c(c1)[C@@H]([C@H]1c3cccc(O)c3C(=O)c3c(O)cc(C)cc31)c1cc(O)cc(O)c1C2=O", "IC50": 1800}
{"smiles": "Cc1cc(O)c2c(c1)[C@H]([C@@H]1c3cc(C)cc(O)c3C(=O)c3c(O)cc(O)cc31)c1cccc(O)c1C2=O", "IC50": 3400}
{"smiles": "Cc1cc(O)c2c(c1)[C@H]([C@H]1c3cccc(O)c3C(=O)c3c(O)cc(C)cc31)c1cccc(O)c1C2=O", "IC50": 200}
{"smiles": "CC(=O)O[C@@H]1[C@@H](O)[C@H](C)O[C@@H](Oc2cc(O)c3c(c2)C(=O)c2cc(C)cc(O)c2C3=O)[C@@H]1OC(C)=O", "IC50": 1900}
{"smiles": "Cc1cc(O)c2c(c1)[C@H]([C@H]1c3cc(C)cc(O)c3C(=O)c3c(O)cc(O)cc31)c1cc(O)cc(O)c1C2=O", "IC50": 2500}
{"smiles": "CC(=O)O[C@@H]1[C@@H](OC(C)=O)[C@H](Oc2cc(O)c3c(c2)C(C(C)=O)c2cc(C)cc(O)c2C3=O)O[C@@H](C)[C@H]1OC(C)=O", "note": "(some centres not stated)", "IC50": 70}
{"smiles": "CC(=O)O[C@@H]1[C@@H](O)[C@H](C)O[C@@H](Oc2cc(O)c3c(c2)[C@H]([C@H]2c4cc(C)cc(O)c4C(=O)c4c(O)cc(O[C@@H]5O[C@@H](C)[C@H](OC(C)=O)[C@@H](O)[C@H]5OC(C)=O)cc42)c2cc(C)cc(O)c2C3=O)[C@@H]1OC(C)=O", "IC50": 800}
{"smiles": "CC(=O)O[C@@H]1[C@@H](O)[C@H](C)O[C@@H](Oc2cc(O)c3c(c2)[C@H]([C@@H]2c4cc(C)cc(O)c4C(=O)c4c(O)cc(O[C@@H]5O[C@@H](C)[C@H](OC(C)=O)[C@@H](O)[C@H]5OC(C)=O)cc42)c2cc(C)cc(O)c2C3=O)[C@@H]1OC(C)=O", "IC50": 1200}
{"smiles": "CC(=O)O[C@@H]1[C@@H](O)[C@H](C)O[C@@H](Oc2cc(O)c3c(c2)[C@@H]([C@@H]2c4cc(C)cc(O)c4C(=O)c4c(O)cc(O[C@@H]5O[C@@H](C)[C@H](OC(C)=O)[C@@H](O)[C@H]5OC(C)=O)cc42)c2cc(C)cc(O)c2C3=O)[C@@H]1OC(C)=O", "IC50": 1000}
{"smiles": "CC(=O)O[C@@H]1[C@@H](O)[C@H](C)O[C@@H](Oc2cc(O)c3c(c2)[C@@H]([C@@H]2c4cc(C)cc(O)c4C(=O)c4c(O)cc(O)cc42)c2cc(C)cc(O)c2C3=O)[C@@H]1OC(C)=O", "IC50": 3300}
{"smiles": "CC(=O)O[C@@H]1[C@@H](O)[C@H](C)O[C@@H](Oc2cc(O)c3c(c2)[C@H]([C@@H]2c4cc(C)cc(O)c4C(=O)c4c(O)cc(O)cc42)c2cc(C)cc(O)c2C3=O)[C@@H]1OC(C)=O", "IC50": 4500}
{"smiles": "Cc1cc(O)c2c(c1)[C@H]([C@@H]1c3cccc(O)c3C(=O)c3c(O)cc(C)cc31)c1cccc(O)c1C2=O", "IC50": 1200}
{"smiles": "Cc1cc(O)c2c(c1)[C@H]([C@H]1c3cc(C)cc(O)c3C(=O)c3c(O)cc(O)cc31)c1cccc(O)c1C2=O", "IC50": 1400}
{"smiles": "Cc1cc(O)c2c(c1)[C@@H]([C@H]1c3cc(C)cc(O)c3C(=O)c3c(O)cc(O)cc31)c1cc(O)cc(O)c1C2=O", "IC50": 1100}
{"smiles": "Cc1cc(O)c2c(c1)[C@@H]([C@H]1c3cc(C)cc(O)c3C(=O)c3c(O)cc(O)cc31)c1cccc(O)c1C2=O", "IC50": 1200}
{"smiles": "COc1cccc2c1C(=O)c1c(O)c3c(c(O)c1C2=O)C[C@@](O)(C(=O)CO)C[C@@H]3O[C@H]1C[C@H](N)[C@H](O)[C@H](C)O1", "note": "[DOXORUBICIN]", "IC50": 200}
{"smiles": "Cc1cc(O)c2c(c1)Cc1cc(O)cc(O)c1C2=O", "note": "[EMODIN ANTHRONE]", "IC50": 3900}
{"smiles": "CC(=O)O[C@@H]1[C@@H](O)[C@H](C)O[C@@H](Oc2cc(O)c3c(c2)Cc2cc(C)cc(O)c2C3=O)[C@@H]1OC(C)=O", "note": "[PRINOIDIN]", "IC50": 45}
{"test_system": "KB", "test": "as §1", "type": "functional, cell-based", "conditions": "kb"}
{"smiles": "CC(=O)O[C@H]1[C@H](Oc2cc(O)c3c(c2)C(=O)c2cc(C)cc(O)c2C3=O)O[C@@H](C)[C@H](O)[C@H]1O", "IC50": "Not Active"}
{"smiles": "CC(=O)O[C@@H]1[C@@H](OC(C)=O)[C@H](C)O[C@@H](Oc2cc(O)c3c(c2)C(=O)c2cc(C)cc(O)c2C3=O)[C@@H]1OC(C)=O", "IC50": "Not Active"}
{"smiles": "CC(=O)O[C@@H]1[C@@H](O)[C@H](C)O[C@@H](Oc2cc(O)c3c(c2)C(=O)c2cc(C)cc(O)c2C3=O)[C@@H]1O", "IC50": "Not Active"}
{"smiles": "Cc1cc(O)c2c(c1)C(=O)c1cccc(O)c1C2=O", "note": "[CHRYSOPHANOL]", "IC50": "Not Active"}
{"smiles": "Cc1cc(O)c2c(c1)C(=O)c1cc(O)cc(O)c1C2=O", "note": "[EMODIN]", "IC50": "Not Active"}
{"smiles": "CC(=O)Oc1cc(C)cc2c1C(=O)c1c(OC(C)=O)cc(O[C@@H]3O[C@@H](C)[C@H](OC(C)=O)[C@@H](OC(C)=O)[C@H]3OC(C)=O)cc1C2=O", "note": "[FRANGULIN A PERACETATE]", "IC50": "Not Active"}
{"smiles": "COc1cc(O)c2c(c1)C(=O)c1cc(C)cc(O)c1C2=O", "note": "[PHYSCION]", "IC50": "Not Active"}
{"test_system": "Mus musculus", "test": "Toxicity in mouse P388 cells xenografted CDF1 mouse assessed as survival time at 10 mg/kg, ip", "type": "organism-based", "set-up": "dose 10 mg/kg, route intraperitoneal", "conditions": "in vivo", "outline": "(§2)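 Two CDF1 mice per dose received P388 leukaemia cells intravenously, then a single intraperitoneal injection of the compound at 10, 5 or 2.5 mg/kg. The read-out was survival time in days after injection, compared with the average survival of the grafted mice.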", "units": {"Survival": "days"}}
{"smiles": "CC(=O)O[C@@H]1[C@@H](O)[C@H](C)O[C@@H](Oc2cc(O)c3c(c2)Cc2cc(C)cc(O)c2C3=O)[C@@H]1OC(C)=O", "note": "[PRINOIDIN]", "Survival": 2}
{"test_system": "Mus musculus", "test": "Toxicity in mouse P388 cells xenografted CDF1 mouse assessed as survival time at 5 mg/kg, ip", "type": "organism-based", "set-up": "dose 5 mg/kg, route intraperitoneal", "conditions": "in vivo", "outline": "as §2", "units": {"Survival": "days"}}
{"smiles": "CC(=O)O[C@@H]1[C@@H](O)[C@H](C)O[C@@H](Oc2cc(O)c3c(c2)Cc2cc(C)cc(O)c2C3=O)[C@@H]1OC(C)=O", "note": "[PRINOIDIN]", "Survival": 4}
{"test_system": "Mus musculus", "test": "Toxicity in mouse P388 cells xenografted CDF1 mouse assessed as survival time at 2.5 mg/kg, ip", "type": "organism-based", "set-up": "dose 2.5 mg/kg, route intraperitoneal", "conditions": "in vivo", "outline": "as §2", "units": {"Survival": "days"}}
{"smiles": "CC(=O)O[C@@H]1[C@@H](O)[C@H](C)O[C@@H](Oc2cc(O)c3c(c2)Cc2cc(C)cc(O)c2C3=O)[C@@H]1OC(C)=O", "note": "[PRINOIDIN]", "Survival": 7}
